Calls of active or inactive are those of the source. The rule behind the calls is not given here.
Columns and labels:
K562 = test: Antiproliferative activity against human K562 cells after 48 hrs by MTT assay; assay type: functional, cell-based; conditions: K562, 48 h
Method in brief: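 K562 suspension cells in RPMI-1640 with 10% FBS, 37 °C, 5% CO2. Seeded at 1.5×10^4 cells/well, exposed 48 h to final 50, 25, 10, 1 and 0.1 μM. MTT (5 mg/mL) added for 4 h at 37 °C. IC50 from the dose series.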

[1] = molecular target: T1, DNA topoisomerase 1 (Homo sapiens) (UniProt P11387); test: Inhibition of recombinant human Topo1-mediated relation of supercoiled pBR322 DNA at 50 uM after 30 mins by agarose gel electrophoresis
T1 sequence (whole entry): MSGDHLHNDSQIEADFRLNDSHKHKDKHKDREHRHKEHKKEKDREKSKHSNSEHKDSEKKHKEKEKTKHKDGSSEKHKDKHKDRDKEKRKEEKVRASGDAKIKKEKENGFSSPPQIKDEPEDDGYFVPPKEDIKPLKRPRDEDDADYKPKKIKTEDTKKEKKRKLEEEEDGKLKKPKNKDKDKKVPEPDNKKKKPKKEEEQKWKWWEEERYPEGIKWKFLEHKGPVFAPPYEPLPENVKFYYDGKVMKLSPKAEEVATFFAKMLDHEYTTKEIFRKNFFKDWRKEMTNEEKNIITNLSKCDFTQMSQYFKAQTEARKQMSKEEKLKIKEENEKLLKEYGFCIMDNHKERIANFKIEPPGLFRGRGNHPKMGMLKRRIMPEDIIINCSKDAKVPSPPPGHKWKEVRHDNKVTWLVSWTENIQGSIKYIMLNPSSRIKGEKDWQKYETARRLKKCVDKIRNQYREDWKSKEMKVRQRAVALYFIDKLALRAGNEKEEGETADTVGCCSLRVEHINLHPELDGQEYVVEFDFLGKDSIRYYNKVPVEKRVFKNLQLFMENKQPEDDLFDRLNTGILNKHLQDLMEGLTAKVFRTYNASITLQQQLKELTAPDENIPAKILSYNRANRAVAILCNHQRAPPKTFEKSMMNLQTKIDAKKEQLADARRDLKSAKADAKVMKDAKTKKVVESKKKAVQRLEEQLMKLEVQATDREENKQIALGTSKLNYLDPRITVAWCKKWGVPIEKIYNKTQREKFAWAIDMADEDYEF
Method in brief: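 pBR322 at 100 ng with 1.0 unit recombinant human topo I. Incubated 30 min at 37 °C in 35 mM Tris-HCl pH 8.0, 5 mM MgCl2, 72 mM KCl, 0.01% BSA, 2 mM spermidine and 5 mM DTT. Run on 1% agarose in TAE at 100 V for 25 min. EB-stained gel viewed under UV.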

Row | Compound | IC50 (K562) | inhibition [1]
1 | Cc1cccc2c(=O)c3c(NCc4ccncc4)ccc(C(=O)NCCCN(C)C)c3[nH]c12 | 8.25 µM | Active
2 | COCCNC(=O)c1ccc(NCc2ccccn2)c2c(=O)c3cccc(OC)c3[nH]c12 | > 50 µM | inactive
3 | COc1cccc2c(=O)c3c(NCCc4ccncc4)ccc(C(=O)NCCN(C)C)c3[nH]c12 | 3.08 µM | Active
4 | COCCNC(=O)c1ccc(NCc2ccncc2)c2c(=O)c3cccc(C)c3[nH]c12 | > 50 µM | inactive
5 | COc1cccc2c(=O)c3c(NCc4ccccn4)ccc(C(=O)NCCN(C)C)c3[nH]c12 | 2.28 µM | Active
6 | COc1cccc2c(=O)c3c(NCc4ccccn4)ccc(C(=O)NCCCN(C)C)c3[nH]c12 | 6.12 µM | Active
7 | COCCNC(=O)c1ccc(NCc2ccccn2)c2c(=O)c3cccc(C)c3[nH]c12 | > 50 µM | inactive
8 | COc1cccc2c(=O)c3c(N(Cc4ccccn4)Cc4ccccn4)ccc(C(=O)NCCN(C)C)c3[nH]c12 | 13.9 µM | inactive
9 | COc1cccc2c(=O)c3c(NCc4cccnc4)ccc(C(=O)NCCCN(C)C)c3[nH]c12 | 11.3 µM | Active
10 | Cc1cccc2c(=O)c3c(NCc4ccccn4)ccc(C(=O)NCCCN(C)C)c3[nH]c12 | 6.45 µM | Active
11 | CN(C)CCNC(=O)c1ccc(NCc2ccncc2)c2c(=O)c3ccccc3[nH]c12 | 6.33 µM | Active
12 | CN(C)CCNC(=O)c1ccc(NCc2ccncc2)c2c(=O)c3cccc(C(F)(F)F)c3[nH]c12 | 0.89 µM | Active
13 | COCCNC(=O)c1ccc(NCc2cccnc2)c2c(=O)c3cccc(OC)c3[nH]c12 | > 50 µM | inactive
14 | Cc1cccc2c(=O)c3c(NCc4ccccn4)ccc(C(=O)NCCN(C)C)c3[nH]c12 | 1.71 µM | Active
15 | COc1cccc2c(=O)c3c(N(Cc4ccccn4)Cc4ccccn4)ccc(C(=O)NCCCN(C)C)c3[nH]c12 | 13.5 µM | inactive
16 | COc1cccc2c1C(=O)c1c(O)c3c(c(O)c1C2=O)C[C@@](O)(C(=O)CO)C[C@@H]3O[C@H]1C[C@H](N)[C@H](O)[C@H](C)O1 [DOXORUBICIN] | 0.55 µM | –
17 | Cc1cccc2c(=O)c3c(NCc4cccnc4)ccc(C(=O)NCCCN(C)C)c3[nH]c12 | 11.8 µM | Active
18 | COc1cccc2c(=O)c3c(NCc4ccncc4)ccc(C(=O)NCCCCN(C)C)c3[nH]c12 | 6.07 µM | Active
19 | COCCNC(=O)c1ccc(NCc2ccncc2)c2c(=O)c3cccc(OC)c3[nH]c12 | > 50 µM | inactive
20 | COc1cccc2c(=O)c3c(NCc4ccncc4)ccc(C(=O)NCCCN(C)C)c3[nH]c12 | 11.9 µM | Active
21 | CN(C)CCNC(=O)c1ccc(NCc2ccncc2)c2c(=O)c3cc(Cl)cc(Cl)c3[nH]c12 | 0.97 µM | Active
22 | COc1cccc2c(=O)c3c(NCc4cccnc4)ccc(C(=O)NCCN(C)C)c3[nH]c12 | 0.93 µM | Active
23 | Cc1cccc2c(=O)c3c(NCc4cccnc4)ccc(C(=O)NCCN(C)C)c3[nH]c12 | 1.09 µM | Active
24 | COCCNC(=O)c1ccc(NCc2cccnc2)c2c(=O)c3cccc(C)c3[nH]c12 | > 50 µM | inactive
25 | COCCNC(=O)c1ccc(N(Cc2ccccn2)Cc2ccccn2)c2c(=O)c3cccc(C)c3[nH]c12 | 11.2 µM | inactive
26 | COc1cccc2c(=O)c3c(NCc4ccncc4)ccc(C(=O)NCCN(C)C)c3[nH]c12 | 1.36 µM | Active
